# Test results: the RNAGym collection of RNA variant scans (doi:10.1126/science.aae0568)
# This sample holds only a part of the variants without activity.
# B1: tRNA (parent)
# chain: GUUCCGUUGGCGUAAUGGUAACGCGUCUCCCUCCUAAGGAGAAGACUGCGGGUUCGAGUCCCGUACGGAACG
# Variants of: B1
# Experiment: yeast fitness relative to wild type (ratio to wild type); higher = fitter; tRNA-Arg(CCU), competitive growth, 37 C, YPD
# In short: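 Changes in genotype frequencies gave Darwinian fitness relative to wild type. Frequencies were read by 100-nucleotide paired-end sequencing of gene amplicons before and after pooled Saccharomyces cerevisiae strains, carrying tRNA-Arg(CCU) gene variants at the native locus, were competed in YPD at 37°C for 24 hours in six replicates. A genotype was kept only with ≥ 100 starting reads, and estimates < 0.5 were set to 0.5.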
row,Variant,yeast fitness
1,U3A G9A C29U,0.751
2,U3A G38C,0.611
3,U3A G6C C34G G38C A45G U59G,≤ 0.5
4,U3A C31U G52A,0.614
5,U3A C11G G17C C24G C46A G68C,0.553
6,U3A C22G G48A,0.544
7,U3A C24G C31U C61A,0.533
8,U3A C11G A14C C62U G63A,≤ 0.5
9,U3A C24G C31U C62A,≤ 0.5
10,U3A C29G G38A C62G,≤ 0.5
11,U3A G17A C22U A43C A69C,≤ 0.5
12,U3A U8A U32A U47A A57U,≤ 0.5
13,U3A C24U G39A C55A,≤ 0.5
14,U3A C22U,0.738
15,U3A C27A A43G,0.586
16,U3A C30U A43C,0.554
17,U3A C33U U59C,≤ 0.5
18,U3A U47C,0.835
19,U3A U47A,0.744
20,U3A C55U G56C,≤ 0.5
21,U3A G17A,0.829
22,U3A G41C,0.694
23,U3A G41A,0.754
24,U3A C5A C30G G38C C60G,≤ 0.5

row,Variant,yeast fitness
1,U3A U16C C46U C49U,≤ 0.5
2,U3A C49U C60U A70G,0.551
3,U3C A14C A45C,≤ 0.5
4,U3A C30G C33U,0.536
5,U3A U8G C27A C61A G67A,≤ 0.5
6,U3A G48A G67A,0.541
7,U3A G44C,0.879
8,U3A C31G A43U C60G A65C G67C,0.664
9,U3A G41C U53G,≤ 0.5
10,U3A G58C,0.987
11,U3A C46U G56C A69U,≤ 0.5
12,U3A C11G G17C C24G C46A A65U,≤ 0.5
13,U3A G9A A14C C55U A70G,≤ 0.5
14,U3A U7A C30U G50C U59C,≤ 0.5
15,U3A G17A C22U U64C,≤ 0.5
16,U3A C33G C34G U35A G44A,0.556
17,U3A C24U A40U G48A,≤ 0.5
18,U3A U13C C29A A43G,≤ 0.5
19,U3A C11G A14C C24G C31A,≤ 0.5
20,U3A U8A,0.723
21,U3A U8C,0.925
22,U3A U26C C31U A40C,≤ 0.5
23,U3A G18A A45G A57C,≤ 0.5
24,U3A G51A U53C,0.648

row,Variant,yeast fitness
1,U3A U16C C33G C46U,≤ 0.5
2,U3A C5G G10A C31U C33G G48C,≤ 0.5
3,U3A G9C A20C A21C G25A G56A U64C,0.73
4,U3A G6C C55U G63A,≤ 0.5
5,U3A G12A C24G C29U A36G,≤ 0.5
6,U3A U19A A70C,0.812
7,U3A C33U A45C,≤ 0.5
8,U3A U16C C27G A36U G39C U53A A70G,≤ 0.5
9,U3A C22G C29U,0.55
10,U3A G12C U13C A69C,0.732
11,U3A G12C U13C A69U,1.13
12,U3A C11G C31G C62A,≤ 0.5
13,U3A C22G C29U A65C,≤ 0.5
14,U3A C33U A43C,≤ 0.5
15,U3A C5U G18C U54A G56A A70G,≤ 0.5
16,U3A G9C A65C,≤ 0.5
17,U3A C31U A36C,0.571
18,U3A C27U G41C U64C A70C,0.896
19,U3A U8C A14C C61U,≤ 0.5
20,U3A C5G C55U G67C,0.599
21,U3A C31G C66U,0.641
22,U3A G12C U13C C66U,0.664
23,U3A C30G C55U,0.673
24,U3A C5U A21G A43C,0.526

row,Variant,yeast fitness
1,U3A G9A A20G,0.665
2,U3A G9A U28G,≤ 0.5
3,U3A U64C G68C,0.586
4,U3A C11U U13C C31A,≤ 0.5
5,U3A C5A C66U,≤ 0.5
6,U3A C11U C29A A42G A57C,≤ 0.5
7,U3A U8C G38C,≤ 0.5
8,U3A C11A C29U A57C,≤ 0.5
9,U3A C34U A43G C49A G52A,≤ 0.5
10,U3A G68C,0.822
11,U3A C5G C46G U53A,0.527
12,U3A C11U C55G C60G,≤ 0.5
13,U3A C5U C22G U53G,≤ 0.5
14,U3A C27A A42G C46G,≤ 0.5
15,U3A G12C U19C,≤ 0.5
16,U3A C62U,0.961
17,U3A G44A A45C U53A C55A U59C C62U,0.534
18,U3A G12A U19A,0.763
19,U3A G51C,≤ 0.5
20,U3A U13C C29A U32A A43G G67C,≤ 0.5
21,U3A C5A C33G C34U,0.634
22,U3A G48A,0.844
23,U3A G48C,0.842
24,U3A C27G C31U C33U A42C,≤ 0.5

row,Variant,yeast fitness
1,U3A G38A G48A,0.54
2,U3A G9C G56C,≤ 0.5
3,U3A C27G C31U C33U A42C C49U,≤ 0.5
4,U3A G9C C33G A42U A43U A65C G68C,≤ 0.5
5,U3A C24U A45C,0.688
6,U3A C30G A57C G58C,≤ 0.5
7,U3A U26G C49A C60A,≤ 0.5
8,U3A C27G,0.643
9,U3A C27A,0.86
10,U3A C31U A36C A65U,≤ 0.5
11,U3A G9A A14G C49U,≤ 0.5
12,U3A C29U C31A A40C,0.631
13,U3A C11G A14C C24G,0.653
14,U3A G9A U19A C61G,≤ 0.5
15,U3A G9C G67C,≤ 0.5
16,U3A U16G C46U U54A,≤ 0.5
17,U3A G12C U28C G56A C60G,≤ 0.5
18,U3A U64G,0.831
19,U3A U64C,1.01
20,U3A U13G C22U A40U C55G A70G,≤ 0.5
21,U3A U35G A43U A57C,≤ 0.5
22,U3A G18C U28A,≤ 0.5
23,U3A C22G C33G G51A,≤ 0.5
24,U3A C46A,1.05

row,Variant,yeast fitness
1,U3A C22A C33A A36U U53A U54A,≤ 0.5
2,U3A G9C A20G C29A G67U,0.633
3,U3A C31U U53A,0.518
4,U3A G38A A57U C62U,≤ 0.5
5,U3A C5A G12C G25A C30U A69C,≤ 0.5
6,U3C A14C A21G A37U C49A C60G,0.629
7,U3A G50C,0.727
8,U3A G50A,0.853
9,U3A U7A A69U,≤ 0.5
10,U3A C11U A37U G41A G52C A57C,≤ 0.5
11,U3A C29G A57G,≤ 0.5
12,U3A U35G A43U A57C C62A C66A,≤ 0.5
13,U3A U8A C31G A40C C66U,≤ 0.5
14,U3A G23C,0.653
15,U3A C11G G41C,0.61
16,U3A U59C,0.884
17,U3A C22G C29U G63C C66U,≤ 0.5
18,U3A C24G C29U A36G,0.639
19,U3A C11U C29A A42G,0.629
20,U3A C60U C66G,0.658
21,U3A C22G C29G C46U A70U,≤ 0.5
22,U3A C30U G50C,≤ 0.5
23,U3A U13G C22U A40U C66G,0.627
24,U3A U13G A70C,0.784

row,Variant,yeast fitness
1,U3A U8A C31G A40C G58C C62A G68A,≤ 0.5
2,U3A C27U A69C,0.713
3,U3A C49A U53G A57U,0.798
4,U3A G6A U16A C24G A37U C49U C62U,0.61
5,U3A C61U G67A,0.562
6,U3C A14C A45C C60G,0.591
7,U3A G10C A36U A40C C60G A70G,≤ 0.5
8,U3A C24U G39A,≤ 0.5
9,U3A C31U U47C,0.871
10,U3A G18A C22U U64C A70G,≤ 0.5
11,U3A U8A G25C C30A U54C,≤ 0.5
12,U3A U53C C55U,≤ 0.5
13,U3C A14G C22A C27G G39C,≤ 0.5
14,U3A G12C G58A,0.579
15,U3A C5U A43G,0.607
16,U3A C49A A69U,0.558
17,U3A C30G G38C A69C,0.671
18,U3A G39A,0.888
19,U3A G39C,0.822
20,U3A C61G,0.767
21,U3A C61A,0.778
22,U3A C27U A36G,0.594
23,U3A G6C A20U A36U,0.571
